Bioassay records as filed in PubChem.
PAFAH1B2 FP inh = PAFAH1B2 enzyme inhibitors, primary screen, biochemical, fluorescence polarization, human; recombinant PAFAH1B2, FP-rhodamine activity probe; inhibition, % at 3.39 µM; actives 1.2% (n = 340,000);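 active = inhibition above the mean of all tested compounds plus 3 SD, cut at about 24% in these data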;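 note: 0% = enzyme with DMSO and 100% = wells lacking PAFAH1B2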
pPAFAH inh = pPAFAH enzyme inhibitors, primary screen, biochemical, fluorescence polarization, human; Platelet-activating factor acetylhydrolase (Homo sapiens), Q13093; actives 1.5% (n = 330,000); inhibition, % at 3.39 µM; recombinant pPAFAH, FP-rhodamine probe fluorescence polarization;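 active = inhibition above the mean inhibition across the screen plus 3 SD, cut at about 25% in these data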;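 note: inhibitors block binding of the rhodamine activity-based probe so polarization drops; 0% = enzyme with DMSO and 100% = wells lacking pPAFAH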
Target sequence (Q13093 whole entry, looked up): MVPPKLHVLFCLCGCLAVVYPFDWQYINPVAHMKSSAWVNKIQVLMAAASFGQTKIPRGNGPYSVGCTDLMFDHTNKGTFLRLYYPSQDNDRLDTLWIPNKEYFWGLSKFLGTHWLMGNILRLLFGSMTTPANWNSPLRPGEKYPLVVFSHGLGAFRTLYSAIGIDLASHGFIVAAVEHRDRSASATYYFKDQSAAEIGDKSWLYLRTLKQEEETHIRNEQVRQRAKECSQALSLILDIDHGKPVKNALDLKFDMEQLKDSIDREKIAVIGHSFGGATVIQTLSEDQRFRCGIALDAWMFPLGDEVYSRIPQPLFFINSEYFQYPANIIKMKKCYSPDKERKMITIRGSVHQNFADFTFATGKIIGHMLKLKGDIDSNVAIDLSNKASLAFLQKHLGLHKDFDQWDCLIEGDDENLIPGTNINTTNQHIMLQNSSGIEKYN
PAFAH2 inh = PAFAH2 enzyme inhibitors, primary screen, biochemical, fluorescence polarization, human; recombinant PAFAH2, FP-rhodamine activity probe; inhibition, % at 3.39 µM; AID 492956, 2010; actives 0.99% (n = 340,000);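 active = inhibition above the mean over all tested compounds plus 3 SD, cut at about 30% in these data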;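 note: inhibitors block probe labeling of enzyme so polarization drops; 0% = enzyme with DMSO and 100% = wells lacking PAFAH2 protein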
Apaf1 inhib = inhibitors of human Apaf-1 apoptosome, primary screen, biochemical, DEVD-Rh110 fluorescence, uHTS; Apoptotic protease-activating factor 1 (Homo sapiens), O14727; inhibition, % at 20 µM; reconstituted apoptosome caspase-3 activity; actives 0.71% (n = 330,000); active = inhibition of at least 40% at 20 µM;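 note: plate controls were DMSO wells for no effect and DEVD-CHO caspase inhibitor wells for full effect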
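detection = Rh110 fluorescence intensity | test system = biochemical Apaf-1 apoptosome reconstitution | also added = cytochrome c and DEVD-Rh110 substrate | schedule = 30 min plus 50 min, RT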
PAFAH1B3 inh = PAFAH1B3 enzyme inhibitors, primary screen, biochemical, fluorescence polarization, human; AID 492972, 2010; Platelet-activating factor acetylhydrolase IB subunit alpha1 (Homo sapiens), Q15102; recombinant PAFAH1B3, FP-rhodamine probe; actives 0.28% (n = 340,000); inhibition, % at 3.39 µM;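 active = inhibition above the screen-wide average of all tested compounds plus 3 SD, cut at about 25% in these data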;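 note: 0% = enzyme with DMSO only and 100% = wells lacking PAFAH1B3 protein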
PAFAH2 confirm = PAFAH2 enzyme inhibitors, confirmation, biochemical, fluorescence polarization, human. shares compounds with PAFAH2 inh. recombinant PAFAH2, FP-rhodamine activity probe. inhibition, % at 3.39 µM. actives 65% (n = 2,300). AID 493030, 2011;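 active = mean inhibition over three repeats above a set limit taken from the earlier primary screen, cut at about 30% in these data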;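 note: inhibitor blocks binding of rhodamine activity probe so polarization falls; 0% = enzyme with DMSO and 100% = wells lacking PAFAH2 protein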
* = called active by the depositor; . = no result shown. Only some compounds are listed: those with a hit (about 3.1% of all), similar ones and a draw of the others.

SMILES	PAFAH1B2 FP inh	pPAFAH inh	PAFAH2 inh	Apaf1 inhib	PAFAH1B3 inh	PAFAH2 confirm
COc1ccc(S(=O)(=O)NCC(=O)N(CC(=O)NCc2ccccc2)Cc2ccco2)cc1	-3	5	0	19	0	.
CC1CCCCC1NC(=O)c1cccc(NC2=NC3CS(=O)(=O)CC3S2)c1 (stereo not drawn)	0	2	-4	4	-3	.
O=C(CSCc1ccc(Br)cc1)NCc1ccccn1	13	3	4	-4	0	.
O=C(Oc1nsnc1N1CCOCC1)N1CCCC1	8	6	3	5	11	.
Cc1ccc(C(=O)OCC(=O)NCc2cccs2)cc1C	3	7	54*	5	-2	51*
COc1ccc(/C=C/C(=O)OCC(=O)NC(C)CCc2ccccc2)cc1 (stereo not drawn)	7	7	68*	12	7	55*
COc1cc(Cl)c(C)cc1NC(=O)COC(=O)c1ccc(CN2CCCC2=O)cc1	-6	9	43*	15	0	23
CCOC(=O)c1c(C)[nH]c(C)c1C(=O)COC(=O)Cc1n[nH]c(=O)c2ccccc12	1	2	-10	3	-2	.
CCOC(=O)C1=C(COC(=O)CNC(=O)c2ccc(Cl)cc2Cl)NC(=O)NC1C (stereo not drawn)	1	4	-2	-4	3	.
Cc1cc(Cl)ccc1N(CC(=O)NCc1ccccc1)S(C)(=O)=O	5	6	-6	8	5	.
O=C(COC(=O)c1ccc(Cl)c(S(=O)(=O)N2CCCC2)c1)NC1CCCCC1	3	11	36*	15	9	16
C/C(CC(=O)Nc1ccc(N(C)C)cc1)=N\NC(=O)C(=O)NCc1ccccc1	10	5	46*	-2	-3	-6
O=C(c1ccc(F)cc1F)N1CCN(c2ccccn2)CC1	0	1	13	3	-1	.
Cc1ccccc1-c1nc2sc(C)c(C)c2c(=O)o1	-3	0	68*	11	4	54*
Cc1ccc2c(c1)[C@@H]1[C@H](CO2)[C@H](c2ccccc2)[C@@]2(C)C(=O)N[C@H](C)C(=O)N12	3	5	6	5	19	.
Cc1c(S(=O)(=O)N2CCCCC2)c(=O)n(C)c(=O)n1C	0	9	-1	0	0	.
Cc1ccc(/C=N/Nc2cc(C)nc(N3CCOCC3)n2)cc1	2	3	-1	5	4	.
COc1ccc(S(=O)(=O)N2CCN(C(=O)CCc3c[nH]c4ccccc34)CC2)cc1	7	9	8	9	9	.
O=C(N/N=C/c1cc(Cl)cc(Cl)c1O)c1ccncc1	-1	7	-1	1	10	.
COc1ccc(NC(=O)COC(=O)CC2CCCCC2)cc1	-2	7	48*	16	0	42*
O=C(NCc1ccco1)c1cccc(S(=O)(=O)N2CCCC2)c1	-1	.	5	2	16	.
O=[N+]([O-])c1cc(CN(CCO)CCO)ccc1O	1	5	-2	-29	-3	.
COc1ccc(N(CC(=O)NC2CCCC2)C(=O)Cn2nnc(-c3ccc(F)cc3)n2)cc1	4	2	10	18	2	.
COc1ccc(NC(=S)Nc2ccccc2)c(OC)c1	0	-1	164*	9	1	-1
Cc1ccc(NC(=O)COC(=O)c2ccco2)cc1	5	1	62*	5	5	53*
SMILES	PAFAH1B2 FP inh	pPAFAH inh	PAFAH2 inh	Apaf1 inhib	PAFAH1B3 inh	PAFAH2 confirm
COc1ccc(Cc2nc3ccc(C(=O)N(C)CCCN4CCOCC4)cc3o2)cc1	0	1	-20	5	9	.
CCOC(=O)N1CCN(S(=O)(=O)c2ccc(OC)c(C(=O)N3CCCCC3)c2)CC1	1	2	3	3	1	.
C[C@H](CO)N1C[C@H](C)[C@@H](CN(C)C(=O)Nc2ccc3c(c2)OCO3)Oc2c(NC(=O)Cc3ccccc3)cccc2C1=O	5	-10	7	11	4	.
COc1cccc(/C=C/C(=O)OCC(=O)NC2CC2)c1OC	5	6	68*	-8	16	58*
CCOC(=O)c1cc2c(c(CCO)n1)[C@@H](CCO)N(S(=O)(=O)C(C)(C)C)C2	3	.	-8	.	2	.
COc1ccc(OC)c(/C=C/C(=O)OCC(=O)NCc2ccco2)c1	1	0	40*	2	7	28
O=C(c1cc(-c2ccccc2Cl)on1)N1CCN(C(=O)c2ccco2)CC1	5	9	43*	8	2	35*
Cc1ccc(CN2CCN(C(=O)c3ccncc3)CC2)cc1	1	3	6	-15	1	.
CCCn1c(=S)[nH]c2cc(C(=O)N3CCN(C4CCCCC4)CC3)ccc2c1=O	3	2	4	9	9	.
N#Cc1ccccc1NC(=O)COC(=O)c1ccc2c(c1)OCO2	4	4	62*	-2	8	53*
COCCOC(=O)c1c(C)n(C)c2ccc(OC(=O)C3CC3)cc12	1	20	39*	19	-3	26
CN(C)c1ccc(C(=O)OCC(=O)N2CCCCCC2)cc1	-1	-1	57*	14	-5	55*
O=C(c1cc(-c2ccc(Cl)cc2Cl)on1)N1CCCC1	3	9	31*	12	7	26
CN(Cc1ccccc1)C(=O)COC(=O)c1ccccc1NS(=O)(=O)c1cccc(N)c1	14	0	-2	15	1	.
O=S1(=O)CCOC(CO)CN1Cc1ccc(Cl)c(Cl)c1 (stereo not drawn)	2	-2	-3	0	14	.
O=C(COC(=O)c1ccc(Cl)nc1)Nc1ccc2c(c1)OCO2	-1	1	53*	10	-1	39*
Cc1ccc(C(=O)OCc2nnc(-c3ccccc3)o2)o1	-1	5	44*	6	-3	33*
O=C(COC(=O)/C=C/c1ccc(Cl)cc1)NC1CCCCCC1	5	6	79*	-8	6	71*
Cc1ccc(C(=O)COC(=O)c2cccs2)cc1	2	2	30*	14	9	21
CC(=O)C(Cc1ccccc1)NC(=O)COC(=O)c1cccc(C)c1[N+](=O)[O-] (stereo not drawn)	7	6	36*	6	14	14
CCOC(=O)C1=C(COC(=O)c2ccc(OC)c(S(=O)(=O)N3CCOCC3)c2)NC(=O)NC1C (stereo not drawn)	2	.	3	.	5	.
O=C(COC(=O)c1ccc(O)cc1)Nc1cccc(S(=O)(=O)NC2=NCCCCC2)c1	3	5	39*	4	2	43*
C[C@H]1CN([C@@H](C)CO)C(=O)c2cc(NC(=O)Cc3ccccc3)ccc2O[C@H]1CN(C)Cc1ccccc1	2	4	12	0	4	.
